Data on four compounds can be found in ChEMBL document CHEMBL4406880, “Design, synthesis, and bioactivity of dihydropyrimidine derivatives as kinesin spindle protein inhibitors” (Bioorg Med Chem, 2019).

One series relates to OVCAR-8. Kind of series: Growth inhibition of human OVCAR8 cells assessed as growth percentage at 10 uM incubated for 48 hrs by sulforhodamine B assay relative to control. The class given is functional. The settings on record: OVCAR-8, 48 h, read-out: Activity. Put shortly: (§1)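 NCI-60 single-dose screen. Cells were grown in RPMI 1640 with 5% FBS and 2 mM L-glutamine and plated at 5,000–40,000 cells/well. After an overnight preincubation at 37 °C in 5% CO2, compound was added at a final 10 µM from a DMSO stock, with DMSO/PBS controls. After 48 h, cells were TCA-fixed and stained with 0.4% SRB, and absorbance was read at 515 nm. Growth is given as a percentage of untreated control.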
(In SRB staining, fixed cells bind dye roughly in proportion to their protein.)

Series [1] in a line: Growth inhibition of human HEK293 cells assessed as cell viability at 1.56 ug incubated for 48 hrs by MTT assay relative to control. The settings on record: read-out: Activity. The class given is cell-based.
A further series has as its system UACC-257. Kind of series: Growth inhibition of human UACC257 cells assessed as growth percentage at 10 uM incubated for 48 hrs by sulforhodamine B assay relative to control. As to conditions: UACC-257, 48 h, read-out: Activity. The class given is functional. The essentials:
as §1

Series [2] in a line: Growth inhibition of human HEK293 cells assessed as cell viability at 0.39 ug incubated for 48 hrs by MTT assay relative to control. The settings on record: read-out: Activity. Type of series: cell-based. A general note: Formazan colour is commonly taken as a measure of viable cells.
A further series has as its system SW-620. Kind of series: Growth inhibition of human SW620 cells assessed as growth percentage at 10 uM incubated for 48 hrs by sulforhodamine B assay relative to control. The class given is functional. As to conditions: SW-620, 48 h, read-out: Activity. Put shortly: as §1
The subject of another series is HEK293. Kind of series: Growth inhibition of human HEK293 cells assessed as cell viability incubated for 48 hrs by MTT assay. Type of series: cell-based. Details: unit not given here. The essentials:
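HEK 293 normal-cell growth inhibition; measured in triplicate, IC50 reported as mean ± SD.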

Series [3] in a line: Growth inhibition of human HEK293 cells assessed as cell viability at 6.25 ug incubated for 48 hrs by MTT assay relative to control. The settings on record: read-out: Activity. Type of series: cell-based.
For the next series, the system named is SF-295. Kind of series: Growth inhibition of human SF295 cells assessed as growth percentage at 10 uM incubated for 48 hrs by sulforhodamine B assay relative to control. Type of series: functional. As to conditions: SF-295, 48 h, read-out: Activity. The essentials:
as §1

The subject of the next series is SK-MEL-2. Kind of series: Growth inhibition of human SK-MEL-2 cells assessed as growth percentage at 10 uM incubated for 48 hrs by sulforhodamine B assay relative to control. The class given is functional. As to conditions: SK-MEL-2, 48 h, read-out: Activity. Put shortly: as §1
A short description of series [4]: Growth inhibition of human HEK293 cells assessed as cell viability at 100 ug incubated for 48 hrs by MTT assay relative to control. The class given is cell-based. The settings on record: read-out: Activity.
Another series concerns MOLT-4. Kind of series: Growth inhibition of human MOLT4 cells assessed as growth percentage at 10 uM incubated for 48 hrs by sulforhodamine B assay relative to control. The settings on record: MOLT-4, 48 h, read-out: Activity. Type of series: functional. Put shortly:
(§2)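 NCI-60 one-dose screen. Cells in RPMI 1640 with 5% FBS and 2 mM L-glutamine, seeded at 5,000–40,000 cells/well according to doubling time, and preincubated overnight at 37 °C, 5% CO2. A time-zero plate was TCA-fixed at drug addition. Compound from DMSO stock, final 10 µM, 48 h; DMSO vehicle controls. Fixation with TCA, 10% final (16% for suspension cells). SRB stain, Tris solubilization, A515. Result given as % growth versus untreated cells.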

Series [5] can be described thus: Growth inhibition of human HEK293 cells assessed as cell viability at 25 ug incubated for 48 hrs by MTT assay relative to control. Type of series: cell-based. The settings on record: read-out: Activity.
In the next series the test system is COLO 205. Kind of series: Growth inhibition of human COLO205 cells assessed as growth percentage at 10 uM incubated for 48 hrs by sulforhodamine B assay relative to control. Type of series: functional. The settings on record: COLO 205, 48 h, read-out: Activity. Put shortly:
(§3)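 NCI-60 one-dose screen: cells in RPMI 1640 with 5% FBS and 2 mM L-glutamine, plated at 5,000–40,000 cells/well and preincubated 24 h at 37 °C, 5% CO2. Compound is added from a DMSO stock to a final 10 µM and incubated 48 h. Cells are TCA-fixed and stained with sulforhodamine B, read at 515 nm. Output is % growth versus untreated control, with a time-zero plate.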

A further series has as its system HOP-62. Kind of series: Growth inhibition of human HOP62 cells assessed as growth percentage at 10 uM incubated for 48 hrs by sulforhodamine B assay relative to control. Type of series: functional. As to conditions: HOP-62, 48 h, read-out: Activity. Put shortly:
as §2

The next series has as its system SN12C. Kind of series: Growth inhibition of human SN12C cells assessed as growth percentage at 10 uM incubated for 48 hrs by sulforhodamine B assay relative to control. The settings on record: read-out: Activity. Type of series: functional. The essentials: as §1
Another series relates to CCRF-CEM. Kind of series: Growth inhibition of human CCRF-CEM cells assessed as growth percentage at 10 uM incubated for 48 hrs by sulforhodamine B assay relative to control. The class given is functional. The settings on record: read-out: Activity. The essentials: as §3
Series [6] in a line: Inhibition of kinesin (unknown origin) assessed as reduction in ATPase activity using microtubule as substrate measured for 5 to mins. On the set-up: species or system Homo sapiens.
In series [7] the test system is MDA-MB-435. Kind of series: Induction of apoptosis in human MDA-MB-435 cells assessed as active caspase 9 level incubated for 2 hrs by ELISA (reference value: 1). Type of series: functional. The essentials: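 Caspase-9 was measured by human ELISA on cell lysates, with samples in duplicate. Samples were incubated with detection antibody for 2 h at room temperature. This was followed by 1 h with anti-rabbit IgG-HRP and 10 min with TMB substrate. After a stop solution, absorbance was read at 450 nm.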
(In general: An ELISA detects its analyte on a solid surface through an enzyme-linked reagent.)

Series [8] concerns MDA-MB-435. Kind of series: Induction of apoptosis in human MDA-MB-435 cells assessed as active caspase 3 level incubated for 2 hrs by ELISA (reference value: 1). The class given is functional. The essentials: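 Active caspase-3 was measured by human sandwich ELISA. Samples were incubated on the plate for 2 h at room temperature. This was followed by 1 h with detection antibody, 30 min with anti-rabbit IgG-HRP, and 30 min with chromogen, with all steps at room temperature. Absorbance was read at 450 nm, and levels were read from a standard curve.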

In general, pIC50 refers to the negative decadic logarithm of the IC50, by convention in mol/L.

pIC50: −log10 of the molar value.

With `CC1(C)CC(=O)C2=C(C1)NC(=O)NC2c1ccc2c(c1)OCO2` (racemic), the growth at 10 µM with OVCAR-8 came out at 104%; in the series on UACC-257, 102%; in the series with SW-620, 109%; in the series on SF-295, 112%; in the series on SK-MEL-2, 104%; in the series on MOLT-4, 95.9%. Also, the growth at 10 µM with COLO 205 stood at 125%; in the series on HOP-62, 122%; with SN12C, 105%; in the series on CCRF-CEM it was 111%. In addition, in series [1], the viability at 48 h, 1.56 ug came to 71.5%. The viability at 48 h, 0.39 ug in series [2] amounted to 78%. Also, the IC50 in the series on HEK293 is on record as 33.2. Moreover, the viability at 48 h, 6.25 ug in series [3] was found to be 60.1%. Further, in [4], the viability at 48 h, 100 ug is 43.5%. Besides, the viability at 48 h, 25 ug in [5] was 50.9%. Further, the pIC50 in [6] was 5.40.

With `CC(=O)N1C(=S)NC(C)=C(C(=O)OCc2ccccc2)C1c1ccc2c(c1)OCO2` (racemic), the growth at 10 µM in the series on OVCAR-8 worked out at 80.3%; with UACC-257, 77.7%; in the series with SW-620, 65.3%; in the series with SF-295 it was 96.4%; with SK-MEL-2, 88.6%; in the series with MOLT-4, 58.7%. Further, the growth at 10 µM was found to be 91.8% in the series with COLO 205, 75.5% in the series on HOP-62 and 54.5% in the series with SN12C. The viability at 48 h, 1.56 ug in [1] was 69.3%. Moreover, in [2], the viability at 48 h, 0.39 ug amounted to 76.2%. In the series on HEK293, the IC50 stood at 27.99. The viability at 48 h, 6.25 ug in [3] amounted to 61.3%. In addition, the viability at 48 h, 100 ug in [4] is 41.4%. In addition, the “fold change (FC)” value with MDA-MB-435 [7] was 18.79; with MDA-MB-435 [8], 7.9. In addition, in series [5], the viability at 48 h, 25 ug came out at 50%. Besides, the pIC50 in series [6] is 5.41.

With `CC(=O)C1=C(C)Nc2nc3ccccc3n2C1c1ccc2c(c1)OCO2` (racemic), the growth at 10 µM came to 98.6% with OVCAR-8; 111% in the series with UACC-257; 104% in the series on SW-620; 103% in the series on SF-295; 130% in the series on SK-MEL-2; 102% in the series with MOLT-4. The growth at 10 µM is 114% with COLO 205, 94.7% with HOP-62, 101% in the series with SN12C and 94.8% in the series on CCRF-CEM. Also, the viability at 48 h, 1.56 ug in series [1] amounted to 70.7%. Also, in series [2], the viability at 48 h, 0.39 ug was found to be 77.4%. Also, the IC50 with HEK293 worked out at 19.3. Further, in series [3], the viability at 48 h, 6.25 ug was found to be 59%. For the same compound, in series [4], the viability at 48 h, 100 ug was 36.6%. The viability at 48 h, 25 ug in series [5] turned out to be 48.6%. For the same compound, the pIC50 in series [6] is 4.85.

On to `CC1=C(C(=O)c2ccccc2)C(c2ccc3c(c2)OCO3)NC(=S)N1` (racemic), for which the growth at 10 µM amounted to 46.7% with OVCAR-8; 57.2% with UACC-257; 24.2% in the series on SW-620; 51.2% in the series on SF-295; 60.5% in the series with SK-MEL-2; 36.6% with MOLT-4. The growth at 10 µM was determined as 47.6% in the series with COLO 205, 51.8% with HOP-62, 51.4% in the series on SN12C and 41.2% in the series with CCRF-CEM. The viability at 48 h, 1.56 ug in series [1] stood at 79.5%. In series [2], the viability at 48 h, 0.39 ug came out at 86.8%. Besides, the IC50 with HEK293 is reported as 62.02. For the same compound, in series [3], the viability at 48 h, 6.25 ug came to 69.9%. Besides, the viability at 48 h, 100 ug in series [4] stood at 46%. Also, the viability at 48 h, 25 ug in series [5] came out at 57.9%. The negative-log IC50 (pIC50) in series [6] is 4.97.
